Experimental findings from ChEMBL document CHEMBL1777744, “Synthesis and anti-tumor activity of novel ethyl 3-aryl-4-oxo-3,3a,4,6-tetrahydro-1H-furo[3,4-c]pyran-3a-carboxylates” (Bioorg Med Chem Lett, 2011) are described below.

Common to all, as to format: functional, cell-based
The test system of one test is A549. Put plainly: Cytotoxicity against human A549 cells by MTT assay. The method, boiled down:
(§1)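 Colorimetric MTT assay, run as quintuplicate dose-response tests. Cytotoxic effect was plotted against log10 of drug concentration for each cell line. IC50 is the concentration that reduced the optical density of treated cells by 50% relative to untreated cells. 5-fluorouracil served as control.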
(Formazan colour is commonly taken as a measure of viable cells.)

In a further test the test system is HeLa. Put plainly: Cytotoxicity against human HeLa cells by MTT assay. The method, boiled down:
as §1

Test [1] in a line: Cytotoxicity against human QGY cells by MTT assay. The method, boiled down: as §1

Some results are limits rather than exact numbers.

As usually defined, the IC50 is the point on the concentration scale where inhibition reaches its midpoint. `CCOC(=O)C12C(=O)OCC=C1COC2c1ccc(N(C)C)cc1` (centres undefined): the IC50 was 89.6 µM in the test with A549, 23.4 µM with HeLa and above 1000 µM in test [1].
In the same order, the values of `O=c1[nH]cc(F)c(=O)[nH]1` [FLUOROURACIL] are 5.6 µM, 16.1 µM and 14.1 µM.
For `CCOC(=O)C12C(=O)OCC=C1COC2c1ccc(F)cc1` (centres undefined), in that order: above 1000 µM, 22.9 µM and above 1000 µM.
For `CCOC(=O)C12C(=O)OCC=C1COC2c1ccc(Cl)cc1` (centres undefined), in that order: above 1000 µM, 118 µM and above 1000 µM.
`CCOC(=O)C12C(=O)OCC=C1COC2c1cc(OC)cc(OC)c1` (centres undefined): the IC50 is above 1000 µM in the test with A549, 16 µM in the test with HeLa and above 1000 µM in test [1].
On to `CCOC(=O)C12C(=O)OCC=C1COC2c1ccccc1` (centres undefined), for which the IC50 was above 1000 µM with A549, 12.8 µM in the test on HeLa and above 1000 µM in test [1].
`CCOC(=O)C12C(=O)OCC=C1COC2c1ccc(Cl)c(Cl)c1` (centres undefined): the IC50 was above 1000 µM with A549, 72.4 µM in the test on HeLa and above 1000 µM in test [1].
With `CCOC(=O)C12C(=O)OCC=C1COC2c1ccccn1` (centres undefined), the IC50 was above 1000 µM in the test on A549, 20.7 µM with HeLa and above 1000 µM in test [1].
Consider `CCOC(=O)C12C(=O)OCC=C1COC2c1ccc(OC)c(OC)c1` (centres undefined), for which the IC50 is above 1000 µM in the test on A549, 10 µM in the test with HeLa and above 1000 µM in test [1].
As for `CCOC(=O)C12C(=O)OCC=C1COC2c1ccccc1F` (centres undefined), the IC50 in the test on A549 is above 1000 µM; in the test with HeLa it was 22.1 µM; in test [1], above 1000 µM.
In the case of `CCOC(=O)C12C(=O)OCC=C1COC2c1ccc(Br)cc1` (centres undefined), the IC50 was above 1000 µM with A549, 48.7 µM in the test on HeLa and above 1000 µM in test [1].
For the compound `CCOC(=O)C12C(=O)OCC=C1COC2c1cccs1` (centres undefined), the half-maximal inhibitory concentration (IC50) in the test on A549 is above 1000 µM; in the test on HeLa, 30.4 µM; in test [1], above 1000 µM.
Consider `CCOC(=O)C12C(=O)OCC=C1COC2c1ccc(C(C)(C)C)cc1` (centres undefined), for which the IC50 with A549 was above 1000 µM; with HeLa it was 25.4 µM; in test [1], above 1000 µM.
For `CCOC(=O)C12C(=O)OCC=C1COC2c1cccc(Cl)c1` (centres undefined), the IC50 is 28.4 µM in the test with A549, above 1000 µM with HeLa and above 1000 µM in test [1].
Turning to `CCOC(=O)C12C(=O)OCC=C1COC2c1ccc(OC)cc1` (centres undefined), the IC50 in the test on A549 is 9.3 µM; in the test with HeLa, 18.3 µM; in test [1] it was above 1000 µM.
In the same order, the values of `CCOC(=O)C12C(=O)OCC=C1COC2c1ccco1` (centres undefined) are above 1000 µM, 28.3 µM and above 1000 µM.
With `CCOC(=O)C12C(=O)OCC=C1COC2c1ccc([N+](=O)[O-])cc1` (centres undefined), the IC50 in the test on A549 is 36.8 µM; with HeLa, 53.4 µM; in test [1], above 1000 µM.
In the same order, the values of `CCOC(=O)C12C(=O)OCC=C1COC2c1cc(OC)c(OC)c(OC)c1` (centres undefined) are 13.3 µM, 5.4 µM and above 1000 µM.
